Consider seven molecules from ChEMBL document CHEMBL1156127, “Synthesis, anticonvulsant activity and 3D-QSAR study of some prop-2-eneamido and 1-acetyl-pyrazolin derivatives of aminobenzothiazole” (Eur J Med Chem, 2010).

The species named for data set [1] is Mus musculus. Nature of the data set: Protection index, ratio of TD50 to ED50 by MES test for albino mouse. Type of data set: functional. A digest of the protocol:
(§1)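 Mice were trained on a 3.2 cm rod turning at 6 rpm, then dosed ip at 20–1000 µmol/kg and tested at 0.5 h. […] PI = TD50/ED50, with ED50 from the MES test.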

Data set [2] can be described thus: Neurotoxicity in ip dosed albino mouse during 1 min by rotarod test. Type of data set: toxicity, organism-based. The note with it: in vivo. In outline:
as §1

Data set [3] concerns Mus musculus. Nature of the data set: Behavioral effect in albino mouse assessed as change in locomotor activity during 10 mins at 100 umol/kg, ip after 0.5 hrs. Type of data set: functional. A digest of the protocol: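 Mouse activity counted by actophotometer for 10 min 24 h before dosing, then again 0.5 h after 100 µmol/kg ip. % change = 100 − [(post × 100)/pre]. N = 6, mean ± SEM, Student's t test at p < 0.05.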

Data set [4] has as its system Mus musculus. In words: Anticonvulsant activity in ip dosed albino mouse treated 0.5 hrs before PTZ challenge by scPTZ test. Type of data set: functional. A digest of the protocol: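 Compound given ip (20–1000 µmol/kg in 0.5% methyl cellulose) 0.5 h before pentylenetetrazole, which was dissolved in 0.9% NaCl and injected subcutaneously in the posterior midline of mice. Onset and severity of convulsions were scored, and ED50 was derived.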

The subject of data set [5] is Rattus norvegicus. In words: CNS toxicity in albino rat assessed as duration of immobility at 100 umol/kg, ip after 0.5 hrs by Porsolt's swimpool test (Rvb= 104 +/- 1.8). Particulars: in vivo.
The subject of data set [6] is Mus musculus. In words: Anticonvulsant activity in ip dosed albino mouse assessed as absence of hind limb tonic extension after 0.5 hrs by MES test. The data set is classed as functional, Hindlimb. The note with it: for ED50: Mus musculus, albino, Hindlimb, ip, 0.5 h. A digest of the protocol:
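Mice given compound ip at 20–1000 µmol/kg, suspended in 0.5% methyl cellulose/water. Seizure induced 0.5 h later by electroconvulsometer, 50 mA, 60 cycle alternating current, 0.25 s via ear clip electrodes. Protection is reduced duration or absence of hind limb tonic extension. ED50 from at least three doses giving 10–90% protection.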

Data set [7] concerns Rattus norvegicus. Nature of the data set: CNS toxicity in albino rat assessed as duration of immobility at 100 umol/kg, ip after 0.5 hrs by Porsolt's swimpool test (Rvb= 113 +/- 3.1). Particulars: in vivo.
Data set [8] has as its system Rattus norvegicus. Nature of the data set: Hepatotoxicity in albino rat assessed as serum SGOT level at 100 umol/kg, ip after 15 days (Rvb= 92.2 +/- 2.78). The note with it: in vivo, 360 h.
The test system of data set [9] is Rattus norvegicus. In words: CNS toxicity in albino rat assessed as duration of immobility at 100 umol/kg, ip after 0.5 hrs by Porsolt's swimpool test (Rvb= 87 +/- 1.5). The note with it: in vivo.
Data set [10] has as its system Rattus norvegicus. In words: Hepatotoxicity in albino rat assessed as serum SGPT level at 100 umol/kg, ip after 15 days (Rvb= 35.4 +/- 2.68). The note with it: in vivo, 360 h.
The test system of data set [11] is Rattus norvegicus. Nature of the data set: CNS toxicity in albino rat assessed as duration of immobility at 100 umol/kg, ip after 0.5 hrs by Porsolt's swimpool test (Rvb= 92 +/- 1.2). Particulars: in vivo.
Data set [12] deals with Rattus norvegicus. In words: CNS toxicity in albino rat assessed as duration of immobility at 100 umol/kg, ip after 0.5 hrs by Porsolt's swimpool test (Rvb= 97 +/- 2.2). The note with it: in vivo.
Data set [13] concerns Rattus norvegicus. In words: CNS toxicity in albino rat assessed as duration of immobility at 100 umol/kg, ip after 0.5 hrs by Porsolt's swimpool test (Rvb= 82 +/- 2.9). The note with it: in vivo.
Data set [14] relates to Rattus norvegicus. Nature of the data set: CNS toxicity in albino rat assessed as duration of immobility at 100 umol/kg, ip after 0.5 hrs by Porsolt's swimpool test (Rvb= 128 +/- 2.4). The note with it: in vivo.

What is called TD50 is the dose at which the toxic effect under study appears in half of the subjects. As a reminder, the ED50 is the dose that gives a 50% effect, or the effect in half of the subjects.

Turning to `CC(=O)N1N=C(Nc2nc3ccc(C)cc3s2)CC1c1ccccc1` (stereo not given), the PI in the data set filed under Mus musculus [1] is 2.49. For the same molecule, in data set [2], the TD50 at 1 min was found to be 265 µmol/kg. Besides, the results for the Activity in the data set with Mus musculus [3] and in the data set with Rattus norvegicus [5] were 23.93% and 151 s, respectively. Also, the ED50 was found to be 112 µmol/kg in the data set with Mus musculus [4] and 106 µmol/kg in the data set with Mus musculus [6]. The pED50 in the data set on Mus musculus [6] turned out to be 3.97.

On to `COc1ccc(C2CC(Nc3nc4ccc(C)cc4s3)=NN2C(C)=O)cc1O` (stereo not given), for which the PI in the data set filed under Mus musculus [1] turned out to be 1.99. Further, the Activity was found to be 177 s in the data set on Rattus norvegicus [7] and 29.5% in the data set on Mus musculus [3]. The molecule also showed a TD50 at 1 min in [2] of 147 µmol/kg. For the same molecule, the ED50 worked out at 75.6 µmol/kg in the data set with Mus musculus [4] and 73.9 µmol/kg in the data set with Mus musculus [6]. Besides, the pED50 in the data set on Mus musculus [6] amounted to 4.13.

`CC(=O)N1N=C(Nc2nc3ccc(C)cc3s2)CC1c1ccc(Cl)cc1` (stereo not given): the PI in the data set listed under Mus musculus [1] is 4.86. The Activity in the data set with Rattus norvegicus [8] is listed as 93.3 U/ml; in the data set with Rattus norvegicus [9] it was 91 s; in the data set with Mus musculus [3], 35.62%; in the data set with Rattus norvegicus [10], 33.1 U/ml. Besides, the TD50 at 1 min in [2] was 123 µmol/kg. For the same molecule, the ED50 worked out at 27.5 µmol/kg with Mus musculus [4] and 25.5 µmol/kg in the data set with Mus musculus [6]. The pED50 with Mus musculus [6] came to 4.59.

On to `CC(=O)N1N=C(Nc2nc3ccc(Cl)cc3s2)CC1c1ccc(Cl)cc1` (stereo not given), for which the PI in the data set filed under Mus musculus [1] came to 4.35. For the same molecule, the Activity in the data set with Rattus norvegicus [11] was 134 s; with Mus musculus [3] it was 31.66%. In [2], the TD50 at 1 min stood at 345 µmol/kg. Further, the ED50 with Mus musculus [4] was found to be 81.5 µmol/kg; with Mus musculus [6] it was 79.5 µmol/kg. Moreover, the pED50 in the data set with Mus musculus [6] came out at 4.1.

Regarding `COc1ccc(C2CC(Nc3nc4ccc(C)cc4s3)=NN2C(C)=O)cc1` (stereo not given), the PI in the data set filed under Mus musculus [1] is 4.68. In addition, the Activity is given as 95.4 U/ml with Rattus norvegicus [8], 163 s in the data set on Rattus norvegicus [12], 2.08% in the data set on Mus musculus [3] and 38.4 U/ml with Rattus norvegicus [10]. The TD50 at 1 min in data set [2] is 174 µmol/kg. Besides, the ED50 in the data set on Mus musculus [4] was 39.4 µmol/kg; in the data set on Mus musculus [6] it was 37.3 µmol/kg. The pED50 with Mus musculus [6] was determined as 4.43.

With `COc1ccc(C2CC(Nc3nc4ccc(Cl)cc4s3)=NN2C(C)=O)cc1` (stereo not given), the PI in the data set filed under Mus musculus [1] worked out at 2.01. Also, the figures for the Activity in the data set with Rattus norvegicus [13] and in the data set with Mus musculus [3] were 88 s and 35.91%, respectively. The molecule also showed a TD50 at 1 min in data set [2] of 187 µmol/kg. The ED50 was 97.3 µmol/kg with Mus musculus [4] and 93.3 µmol/kg in the data set with Mus musculus [6]. Also, the pED50 in the data set on Mus musculus [6] is listed as 4.03.

In the case of `CC(=O)N1N=C(Nc2nc3ccc(C)cc3s2)CC1c1ccc(O)cc1` (stereo not given), the Activity with Rattus norvegicus [14] is 136 s; with Rattus norvegicus [8] it was 89.6 U/ml; in the data set on Mus musculus [3] it was 20.94%; in the data set with Rattus norvegicus [10] it was 30.2 U/ml. Besides, the PI in the data set filed under Mus musculus [1] worked out at 3.14. For the same molecule, in data set [2], the TD50 at 1 min came out at 157 µmol/kg. In addition, the ED50 with Mus musculus [4] was found to be 54.3 µmol/kg; with Mus musculus [6], 50.2 µmol/kg. Besides, in the data set on Mus musculus [6], the pED50 is 4.3.
